Here are results for two compounds from ChEMBL document CHEMBL1157746, “Function-oriented synthesis of simplified caprazamycins: discovery of oxazolidine-containing uridine derivatives as antibacterial agents against drug-resistant bacteria” (J Med Chem, 2010).

Assay [1] has as its system Staphylococcus aureus. As to the kind of experiment: Antibacterial activity against methicillin-sensitive Staphylococcus aureus ATCC 29213 after 20 hrs by two fold microdilution broth method. The class given is functional. To be noted: ATCC 29213, 20 h. The gist of the method:
(§1)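 NCCLS-recommended broth microdilution in cation-adjusted Mueller-Hinton broth; serial 2-fold compound dilutions; each well inoculated with 5×10⁴ CFU in 0.1 mL; incubated 35 °C for 20 h, then MIC (μg/mL) scored.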
In general terms: In broth dilution the organism is exposed to a series of concentrations in liquid medium.

Assay [2] concerns Enterococcus faecium. Nature of the assay: Antibacterial activity against Enterococcus faecium ATCC 19434 after 20 hrs by two fold microdilution broth method. Particulars: ATCC 19434, 20 h. Format: functional. The gist of the method:
as §1

Assay [3] deals with Enterococcus faecalis. As to the kind of experiment: Antibacterial activity against vancomycin-resistant Enterococcus faecalis SR-7914 clinical isolate after 20 hrs by two fold microdilution broth method. To be noted: SR7914, 20 h. The class given is functional. The gist of the method: (§2)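 NCCLS broth microdilution in cation-adjusted Mueller-Hinton broth. Serial 2-fold compound dilutions, inoculum 5×10⁴ CFU per well in 0.1 mL. Plates incubated at 35 °C for 20 h, then MIC (μg/mL) scored. Strains are clinical isolates from Japanese hospitals: MRSA SR3637, VanA E. faecalis SR7914, VanA E. faecium SR7917.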

Assay [4] relates to Enterococcus faecalis. As to the kind of experiment: Antibacterial activity against Enterococcus faecalis ATCC 29212 after 20 hrs by two fold microdilution broth method. Format: functional. Particulars: ATCC 29212, 20 h. The procedure, abridged: as §1
Assay [5] deals with T1, Phospho-N-acetylmuramoyl-pentapeptide-transferase (Bacillus subtilis (strain 168), UniProt Q03521).
T1 sequence (Q03521 whole entry): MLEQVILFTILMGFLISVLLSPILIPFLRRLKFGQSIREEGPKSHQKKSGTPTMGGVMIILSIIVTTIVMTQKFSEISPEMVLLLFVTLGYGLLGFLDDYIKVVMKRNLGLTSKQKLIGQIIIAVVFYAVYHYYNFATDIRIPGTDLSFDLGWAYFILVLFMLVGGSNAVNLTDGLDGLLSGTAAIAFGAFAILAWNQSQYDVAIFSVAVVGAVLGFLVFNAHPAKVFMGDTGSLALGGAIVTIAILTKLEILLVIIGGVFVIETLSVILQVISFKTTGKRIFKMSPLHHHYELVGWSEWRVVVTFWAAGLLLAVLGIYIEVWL
As to the kind of experiment: Inhibition of Bacillus subtilis MraY after 30 mins using UDP-MurNAc-pentapeptide as substrate.

Assay [6] relates to Enterococcus faecium. Nature of the assay: Antibacterial activity against vancomycin-resistant Enterococcus faecium SR-7917 clinical isolate after 20 hrs by two fold microdilution broth method. The class given is functional. Particulars: SR7917, 20 h. The gist of the method: as §2
Assay [7] relates to Staphylococcus aureus. Nature of the assay: Antibacterial activity against methicillin-resistant Staphylococcus aureus SR-3637 clinical isolate after 20 hrs by two fold microdilution broth method. The class given is functional. To be noted: SR3637, 20 h. The gist of the method: as §2

As a reminder, the MIC is the least concentration at which growth counts as inhibited. The low end stands for greater potency, the high end for weaker potency. What is called IC50 is the midpoint of a concentration-inhibition curve. Low values mean inhibition by little substance, high ones a need for much substance.

Each structure is given as a SMILES string. A value given as a limit tells only on which side of the number the result lay.

For the compound `CCCCCCCCCCCCCCCC(=O)N1[C@H](C(=O)O)[C@@H]([C@H]2O[C@@H](n3ccc(=O)[nH]c3=O)[C@H](O)[C@@H]2O)O[C@@H]1CCCN`, the MIC in the assay with Staphylococcus aureus [1], against Enterococcus faecium [2], against Enterococcus faecalis [3], against Enterococcus faecalis [4], against Enterococcus faecium [6] and in the assay on Staphylococcus aureus [7] was over 64 µg/mL in each case. Also, the 50% inhibitory concentration (IC50) in assay [5] is 360 µM.
As for `CCCCCCCCc1ccc(C(=O)N[C@H](C(=O)O)[C@H](O[C@@H]2O[C@H](CN)[C@@H](O)[C@H]2O)[C@H]2O[C@@H](n3ccc(=O)[nH]c3=O)[C@H](O)[C@@H]2O)cc1.O=C(O)C(F)(F)F`, the MIC was over 64 µg/mL with Staphylococcus aureus [1]; over 64 µg/mL in the assay with Enterococcus faecium [2]; over 64 µg/mL in the assay with Enterococcus faecalis [3]; 64 µg/mL in the assay on Enterococcus faecalis [4]; over 64 µg/mL with Enterococcus faecium [6]; over 64 µg/mL in the assay on Staphylococcus aureus [7]. Moreover, in assay [5], the midpoint of inhibition, the IC50, lay at 256 µM.
